According to ChEMBL document CHEMBL1142588, “Communesins G and H, new alkaloids from the psychrotolerant fungus Penicillium rivulum” (J Nat Prod, 2005):
The source made the active and inactive calls. The calls are words filed in the database; no cut-off is given here.

What was measured:
[1] = system: Human alphaherpesvirus 1; assay: Antiviral activity against herpes simplex virus type 1 ATCC VR 733 infected in african green monkey BS-C-1 cells; type: functional, organism-based
Summary of the method: (§1)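 BSC-1 African green monkey kidney cells infected with Herpes simplex type 1 virus (ATCC VR 733); scored for inhibition of virus and for alteration of the host cells.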

[2] = system: Bacillus subtilis; assay: Antibacterial activity against Bacillus subtilis assessed as inhibition zone at 1 mg/mL by paper disk assay; type: functional, organism-based
Summary of the method: (§2)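 Paper disk diffusion; 30 μL of a 1 mg/mL compound solution applied per disk; read-out as zone of inhibition. Panel run in parallel: bacteria E. coli, B. subtilis, P. aeruginosa; fungi C. albicans, T. mentagrophytes, A. resinae.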

[3] = system: Trichophyton mentagrophytes; assay: Antifungal activity against Trichophyton mentagrophytes assessed as inhibition zone at 1 mg/mL by paper disk assay; type: functional, organism-based; summary of the method: as §2
[4] = system: Poliovirus 1; assay: Antiviral activity against Poliovirus type 1 infected in african green monkey BS-C-1 cells; type: functional, organism-based
Summary of the method: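 Poliovirus type 1 (Pfizer vaccine strain) infecting African green monkey kidney BSC-1 cells; scored for inhibition of the virus and for alteration of the host cells.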

[5] = system: P388; assay: Cytotoxicity against mouse P388 cells; type: functional; conditions: read-out: ID50 (the source's name)
[6] = system: Amorphotheca resinae; assay: Antifungal activity against Amorphotheca resinae assessed as inhibition zone at 1 mg/mL by paper disk assay; type: functional, organism-based; summary of the method: as §2
[7] = Cytotoxicity against african green monkey BS-C-1 cells; type: cell-based; conditions: chlorocebus aethiops, bsc-1; summary of the method: as §1
[8] = system: Pseudomonas aeruginosa; assay: Antibacterial activity against Pseudomonas aeruginosa assessed as inhibition zone at 1 mg/mL by paper disk assay; type: functional, organism-based; summary of the method: as §2
[9] = system: Candida albicans; assay: Antifungal activity against Candida albicans assessed as inhibition zone at 1 mg/mL by paper disk assay; type: functional, organism-based; summary of the method: as §2
[10] = system: Escherichia coli; assay: Antibacterial activity against Escherichia coli assessed as inhibition zone at 1 mg/mL by paper disk assay; type: functional, organism-based; summary of the method: as §2

## CCC(=O)N1CC[C@]23c4ccccc4N[C@H]4N(C)c5cccc6c5[C@]42CCN([C@H]6[C@@H]2OC2(C)C)[C@H]13 [COMMUNESIN G]
[1]
  Activity: inactive
[2]
  Activity: inactive
[3]
  Activity: inactive
[4]
  Activity: inactive
[5]
  IC50: > 12.5 mg/L
[6]
  Activity: inactive
[7]
  Activity: Non-toxic
[8]
  Activity: inactive
[9]
  Activity: inactive
[10]
  Activity: inactive

## CCCC(=O)N1CC[C@]23c4ccccc4N[C@H]4N(C)c5cccc6c5[C@]42CCN([C@H]6[C@@H]2OC2(C)C)[C@H]13 [COMMUNESIN H]
[1]
  Activity: inactive
[2]
  Activity: inactive
[3]
  Activity: inactive
[4]
  Activity: inactive
[5]
  IC50: > 12.5 mg/L
[6]
  Activity: inactive
[7]
  Activity: Non-toxic
[8]
  Activity: inactive
[9]
  Activity: inactive
[10]
  Activity: inactive
